Results gathered from unrelated publications.
Lines come from different studies, so protocols differ.
PIK3CA E545A: Phosphatidylinositol 4,5-bisphosphate 3-kinase catalytic subunit alpha isoform (PIK3CA, Homo sapiens, UniProt P42336, E545A)
PIK3CA H1047Y: Phosphatidylinositol 4,5-bisphosphate 3-kinase catalytic subunit alpha isoform (PIK3CA, Homo sapiens, UniProt P42336, H1047Y)
PIK3CA: Phosphatidylinositol 4,5-bisphosphate 3-kinase catalytic subunit alpha isoform (PIK3CA, Homo sapiens, UniProt P42336)
PIK3CA H1047L: Phosphatidylinositol 4,5-bisphosphate 3-kinase catalytic subunit alpha isoform (PIK3CA, Homo sapiens, UniProt P42336, H1047L)
PIK3CA E545K: Phosphatidylinositol 4,5-bisphosphate 3-kinase catalytic subunit alpha isoform (PIK3CA, Homo sapiens, UniProt P42336, E545K)
PIK3CA E542K: Phosphatidylinositol 4,5-bisphosphate 3-kinase catalytic subunit alpha isoform (PIK3CA, Homo sapiens, UniProt P42336, E542K)

CCCOc1ccc([C@@H]2[C@@H](C(=O)O)[C@H](c3ccc4c(c3)OCO4)CN2CC(=O)Nc2c(CC)cccc2CC)cc1 — remaining binding (PIK3CA E545A; cell-free assay, competition with immobilised ligand; 1 µM): 92%
Cc1ccc(C(=O)NCc2ccsc2)cc1C#Cc1cn(C(C)C)c2ncnc(N)c12 — activity vs control (Phosphatidylinositol 4,5-bisphosphate 3-kinase catalytic subunit alpha isoform, with p85 (PIK3CA, Homo sapiens, UniProt P42336); enzyme activity, inhibitor; 1 µM): 97%
Nc1ncnc2occ(-c3ccc(NC(=O)Nc4cc(C(F)(F)F)ccc4F)cc3)c12 — remaining signal (Phosphatidylinositol 4,5-bisphosphate 3-kinase catalytic subunit alpha isoform (PIK3CA, Homo sapiens, UniProt P42336, Q546K); cell-free assay, inhibitor; 20 µM): 72%
Nc1cnc(N2CCc3cc(S(=O)(=O)Nc4c(F)cc(Cl)cc4F)cc(N4CCCC4=O)c32)nc1 — remaining binding (PIK3CA H1047Y; cell-free assay, competition with immobilised ligand; 1 µM): 100%
CS(=O)(=O)Nc1cc(-c2ccc3ncnc(Nc4ccc(F)c(Cl)c4)c3c2)cnc1Cl — inhibition (PIK3CA; enzyme activity, inhibitor, FRET; 10 µM): 90 to 100%
O=S(=O)(Nc1cc(Sc2ncn[nH]2)c(O)c2ccccc12)c1ccc(-c2ccccc2)cc1 — remaining activity (PIK3CA; enzyme activity, inhibitor; 1 µM): ≥ 75%
CC(C)CCn1c(SCC(=O)Nc2ccccc2C(F)(F)F)nc2nccnc2c1=O — inhibition (PIK3CA; enzyme activity, inhibitor; 10 µM): < 20%
CN(C)c1ncc(F)c(-c2cnn3ncccc23)n1 — remaining binding (PIK3CA H1047L; binding; 1 µM): 100%
NS(=O)(=O)c1cc(NC(=O)Cc2ccccc2)ccc1Oc1cccc(Cl)c1 — remaining binding (PIK3CA E545A; cell-free assay, competition with immobilised ligand; 1 µM): 69%
Cc1ccc(C(=O)Nc2ccc(CN3CCN(C)CC3)c(C(F)(F)F)c2)cc1C#Cc1cnc2cccnn12 — remaining activity (PIK3CA E545K; enzyme activity, inhibitor; 23.5 nM): 88%
Cc1c[nH]c2nccc(Oc3c(F)cc(Nc4cc(Cl)nc(N)n4)cc3F)c12 — remaining binding (PIK3CA H1047Y; cell-free assay, competition with immobilised ligand; 0.1 µM): 83%
N[C@@H]1CCN(c2nccc(-c3cnn4ncccc34)n2)C1 — remaining binding (PIK3CA E542K; binding; 1 µM): 80%
C/C=C/C(=O)CCCCCC(=O)N1CCN(c2nc(-c3cnc(N)nc3C(F)F)nc(N3CCOCC3)n2)CC1 — kinact (PIK3CA; cell-free assay, TR-FRET): 0.0153 s⁻¹
O=C(O)[C@@H]1[C@@H](Cn2nnc3ccccc3c2=O)CC[C@H]1C(=O)c1ccc(OCCC2CCOCC2)cc1 — remaining binding (PIK3CA; cell-free assay, competition with immobilised ligand; 1 µM): 100%
CCCCNc1ncc2c(-c3ccc(F)cc3)nn(C[C@H]3CC[C@H](N)CC3)c2n1 — inhibition (PIK3CA; target engagement in cells, inhibitor, chemoproteomics; 20 mM): 70.8%
C=CC(=O)N(C)CCCCC(=O)N1CCN(c2nc(-c3cnc(N)nc3C(F)F)nc(N3CCOCC3)n2)CC1 — kinact (PIK3CA; ligand displacement, TR-FRET): 0.000127 s⁻¹
F[C@@H]1CCN(c2nccc(-c3cnn4ncccc34)n2)C1 — remaining binding (Phosphatidylinositol 4,5-bisphosphate 3-kinase catalytic subunit alpha isoform (PIK3CA, Homo sapiens, UniProt P42336, M1043I); binding; 1 µM): 100%
CC(C)=CC(=O)CCCC(=O)N1CCN(c2nc(-c3cnc(N)nc3C(F)F)nc(N3CCOCC3)n2)CC1 — kinact/KI (PIK3CA; ligand displacement, TR-FRET): 3210 M⁻¹ s⁻¹
C[C@@H]1CCN(c2nccc(-c3cnn4ncccc34)n2)C1 — remaining binding (PIK3CA; binding; 1 µM): 100%
O=c1nc(-c2ccccn2)sc2ccccc12 — remaining binding (PIK3CA E542K; cell-free assay, competition with immobilised ligand; 1 µM): 89%
Cc1cnn2ncc(-c3ccnc(N(C)C)n3)c2c1 — remaining binding (Phosphatidylinositol 4,5-bisphosphate 3-kinase catalytic subunit alpha isoform (PIK3CA, Homo sapiens, UniProt P42336, I800L); binding; 1 µM): 100%
Cn1nc(C(F)(F)F)cc1-c1cnc(N2CCc3cc(S(=O)(=O)Nc4c(F)cc(Cl)cc4F)cc(N4CCCC4=O)c32)nc1 — remaining binding (PIK3CA H1047L; cell-free assay, competition with immobilised ligand; 1 µM): 94%
CC(=O)Oc1ccc(-c2coc3c4c(c(CC=C(C)C)c(OC(C)=O)c3c2=O)OC(C)(C)C=C4)cc1OC(C)=O — remaining activity (PIK3CA E542K; enzyme activity, inhibitor, ADP detection; 10 µM): 46.1%
C=CC(=O)N1CCC(C(=O)N(C)CCCC(=O)N2CCN(c3nc(-c4cnc(N)nc4C(F)F)nc(N4CCOCC4)n3)CC2)CC1 — kinact (PIK3CA; cell-free assay, TR-FRET): 0.000406 s⁻¹
c1cnn2ncc(-c3ccnc(N4CCC45COC5)n3)c2c1 — remaining binding (Phosphatidylinositol 4,5-bisphosphate 3-kinase catalytic subunit alpha isoform (PIK3CA, Homo sapiens, UniProt P42336, C420R); binding; 1 µM): 71%
C=CC(=O)NCCCCC(=O)N1CCN(c2nc(-c3cnc(N)nc3C(F)F)nc(N3CCOCC3)n2)CC1 — kinact/KI (PIK3CA; cell-free assay, TR-FRET): 16400 M⁻¹ s⁻¹
CN(C)c1ncnc(-c2ccc3nc(Nc4cc(CN5CCN(C(=O)CC(F)(F)F)CC5)ccn4)[nH]c3c2)c1Cl — remaining binding (PIK3CA E545K; cell-free assay, competition with immobilised ligand; 1 µM): 76%
